ChEMBL document CHEMBL4390693, “New analogs of SYA013 as sigma-2 ligands with anticancer activity” (Bioorg Med Chem, 2019)

Key:
[1] = Displacement of [3H]-DTG from sigma 2 receptor (unknown origin) expressed in HEK293T cell membranes; set-up: species or system Homo sapiens
[2] = biological target: Sigma non-opioid intracellular receptor 1 (Homo sapiens, UniProt Q99720); assay: Displacement of [3H]-Pentazocine from sigma 1 receptor (unknown origin) expressed in HEK293T cell membranes
Homo sapiens = species on record: Homo sapiens; assay: Selectivity index, ratio of Ki for displacement of [3H]-Pentazocine from sigma 1 receptor (unknown origin) expressed in HEK293T cell membranes to KI for displacement of [3H]-DTG from sigma 2 receptor (unknown origin) expressed in HEK293T cell membranes
Procedure, shortened: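 Sigma-1 and sigma-2 binding was run by the NIMH Psychoactive Drug Screening Program. pKi is the mean of three independent experiments, each done at least in triplicate. The index is the ratio of the two receptor Ki values.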

MIA PaCa-2 = assay: Cytotoxicity against human MIAPaCa2 cells assessed as reduction in cell viability resazurin reagent based fluorescent assay; assay type: functional
Procedure, shortened: (§1)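 Cells seeded at 20,000 per well, attached overnight in experimental medium with 5% FBS at 37 °C, then exposed to varying concentrations of σ2 ligands in 1:9 DMSO/acetone (cisplatin in 0.9% saline) for 24, 48 or 72 h, with re-dosing every 24 h. Matched vehicle controls. Read-out is 0.02% resazurin for 2-3 h, fluorescence ex 560/em 590 nm, viability as % of control. IC50 from non-linear regression of log concentration.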

MDA-MB-231 [3] = assay: Cytotoxicity against human MDA-MB-231 cells assessed as reduction in cell viability incubated for 48 hrs by resazurin reagent based fluorescent assay; assay type: functional; conditions: MDA-MB-231, 48 h; procedure, shortened: as §1
A549 = assay: Cytotoxicity against human A549 cells assessed as reduction in cell viability resazurin reagent based fluorescent assay; assay type: functional; procedure, shortened: as §1
PANC-1 = assay: Cytotoxicity against human PANC1 cells assessed as reduction in cell viability resazurin reagent based fluorescent assay; assay type: functional; procedure, shortened: as §1
MDA-MB-231 [4] = assay: Cytotoxicity against human MDA-MB-231 cells assessed as reduction in cell viability incubated for 72 hrs by resazurin reagent based fluorescent assay; assay type: functional; conditions: MDA-MB-231, 72 h; procedure, shortened: as §1
HEK293 = assay: Cytotoxicity against HEK293 cells assessed as reduction in cell viability incubated for 72 hrs by resazurin reagent based fluorescent assay; conditions: Homo sapiens, HEK293, 72 h; procedure, shortened: as §1
MDA-MB-231 [5] = assay: Cytotoxicity against human MDA-MB-231 cells assessed as reduction in cell viability incubated for 24 hrs by resazurin reagent based fluorescent assay; assay type: functional; conditions: MDA-MB-231, 24 h; procedure, shortened: as §1
MCF-10A = assay: Cytotoxicity against human MCF10A cells assessed as reduction in cell viability resazurin reagent based fluorescent assay; procedure, shortened: as §1
PC-3 = assay: Cytotoxicity against human PC3 cells assessed as reduction in cell viability resazurin reagent based fluorescent assay; assay type: functional; procedure, shortened: as §1
MDA-MB-468 = assay: Cytotoxicity against human MDA-MB-468 cells assessed as reduction in cell viability resazurin reagent based fluorescent assay; assay type: functional; procedure, shortened: as §1

Sigma non-opioid intracellular receptor 1, sequence (Q99720 whole entry): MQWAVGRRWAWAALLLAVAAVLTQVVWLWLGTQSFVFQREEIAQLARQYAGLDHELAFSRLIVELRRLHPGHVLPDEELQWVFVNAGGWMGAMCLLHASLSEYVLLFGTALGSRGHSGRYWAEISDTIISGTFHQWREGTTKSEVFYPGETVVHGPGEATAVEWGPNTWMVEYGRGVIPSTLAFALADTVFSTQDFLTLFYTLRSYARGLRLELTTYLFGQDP

Structure (SMILES) | Ki [1] | pKi [1] | Ki [2] | Ratio Ki (Homo sapiens) | IC50 (MIA PaCa-2) | IC50 (MDA-MB-231 [3]) | IC50 (A549) | IC50 (PANC-1) | IC50 (MDA-MB-231 [4]) | IC50 (HEK293) | IC50 (MDA-MB-231 [5]) | IC50 (MCF-10A) | IC50 (PC-3) | IC50 (MDA-MB-468)
Fc1ccc2c(c1)CC(CCN1CCCN(c3ccccn3)CC1)C2 (stereo not drawn) | 1.4 nM | 8.85 | 22 nM | 15.7 |  |  |  |  |  |  |  |  |  | 
O=C1c2ccccc2CC1CCN1CCCN(c2ccc(Cl)cc2)CC1 (stereo not drawn) | 4.4 nM |  | 21 nM | 4.8 |  |  |  |  |  |  |  |  |  | 
O=C1c2ccc(Cl)cc2CC1CCN1CCCN(c2ccc(Cl)cc2)CC1 (stereo not drawn) | 19 nM | 7.72 | 26 nM | 1.4 |  |  |  |  |  |  |  |  |  | 
O/N=C1/c2ccc(F)cc2CC1CCN1CCCN(c2ccc(Cl)cc2)CC1 (stereo not drawn) | 407 nM | 6.4 | 277 nM | 0.7 | 10000 nM | 8000 nM | > 200000 nM | 76000 nM |  |  |  |  |  | 
O=C1c2ccc(F)cc2CC1CCN1CCCN(c2ccccn2)CC1 (stereo not drawn) | 1.8 nM | 8.75 | 44 nM | 24.4 |  |  |  |  |  |  |  |  |  | 
O=C1C(CCN2CCCN(c3ccc(Cl)cc3)CC2)=Cc2cc(Cl)ccc21 | 13 nM | 7.9 | 4.9 nM | 0.4 |  |  |  |  |  |  |  |  |  | 
O=C1c2ccc(F)cc2CC1CCN1CCCN(c2ccc(Cl)cc2)CC1 (stereo not drawn) | 0.6 nM | 9.22 | 63 nM | 105 |  | 23500 nM |  |  | 20100 nM | 41300 nM | 33600 nM |  |  | 
O=C(CCCN1CCCN(c2ccc(Cl)cc2)CC1)c1ccc(F)cc1 |  |  |  |  | 2000 nM | 18000 nM | 6200 nM | 400 nM | 15000 nM |  | 36000 nM | 22000 nM | 8200 nM | 5000 nM
O=C1c2ccc(F)cc2CC1CCN1CCCN(c2ccc(Cl)cn2)CC1 (stereo not drawn) | 0.7 nM | 9.13 | 16 nM | 22.9 | 42000 nM | 58000 nM | 52000 nM | 51000 nM |  |  |  |  |  | 
O/N=C(\CCCN1CCCN(c2ccc(Cl)cc2)CC1)c1ccc(F)cc1 | 3.5 nM | 8.46 | 5.1 nM | 1.5 | 1500 nM | 8000 nM | 5800 nM | 140 nM | 7000 nM |  | 17000 nM | 20000 nM | 6900 nM | 4000 nM
O=C1C(CCN2CCCN(c3ccc(Cl)cc3)CC2)=Cc2cc(F)ccc21 | 20 nM | 7.7 | 78 nM | 3.9 |  |  |  |  |  |  |  |  |  | 
O=C1c2ccc(Cl)cc2CC1CCN1CCN(c2ccc(Cl)cc2)CC1 (stereo not drawn) | 18 nM | 7.74 | 21 nM | 1.2 |  |  |  |  |  |  |  |  |  | 
